Measured values taken from ChEMBL document CHEMBL2321840, “Synthesis and structure-activity relationships of indazole arylsulfonamides as allosteric CC-chemokine receptor 4 (CCR4) antagonists” (J Med Chem, 2013).
pIC50: −log10 of the molar value. In brackets after ≈: the same amount, converted by molar mass.

Key:
[1] = Lipophilicity, log D of the compound by chromatographic analysis; format: physicochemical
Method in brief: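 Chromatographic log D measured at pH 7.4.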

[2] = Plasma protein binding in human by equilibrium dialysis technique; format: ADME, cell-free; conditions: read-out: PPB (converted)
Method in brief: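 Rapid equilibrium dialysis in CD rat, beagle dog or human plasma, with compound at a nominal 1 μg/mL; n = 3.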

[3] = in vivo; conditions: CD, rat, iv, 1 mg/kg
[4] = Oral bioavailability in CD rat at 1 mg/kg; format: ADME, organism-based; conditions: in vivo
Method in brief: (§1)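 CD rat pharmacokinetics, with compounds given as solutions in DMSO–PEG200–H₂O (5:45:50); one analogue used a 10:40:50 ratio.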

[5] = Volume of distribution at steady state in CD rat at 1 mg/kg, iv and 1 mg/kg, po; format: ADME, organism-based; conditions: in vivo, read-out: Vdss; method in brief: as §1
[6] = in vivo; conditions: CD, rat, iv, 1 mg/kg; remark: listed apart in the source
[7] = in vivo; conditions: beagle, dog, iv, 0.5 mg/kg
[8] = (§2) Volume of distribution at steady state in Beagle dog at 0.5 mg/kg, iv; format: ADME, organism-based, Canis lupus familiaris; parameters: dose 0.5 mg/kg, route intravenous; conditions: beagle, in vivo, read-out: Vdss
[9] = target: T1, C-C chemokine receptor type 4 (Homo sapiens, UniProt P51679); assay: Antagonist activity at CCR4 receptor in human whole blood assessed as F-actin polymerization after 30 mins by FACS-based flow cytometric analysis; conditions: read-out: pA2 (converted)
T1 sequence (P51679 whole entry): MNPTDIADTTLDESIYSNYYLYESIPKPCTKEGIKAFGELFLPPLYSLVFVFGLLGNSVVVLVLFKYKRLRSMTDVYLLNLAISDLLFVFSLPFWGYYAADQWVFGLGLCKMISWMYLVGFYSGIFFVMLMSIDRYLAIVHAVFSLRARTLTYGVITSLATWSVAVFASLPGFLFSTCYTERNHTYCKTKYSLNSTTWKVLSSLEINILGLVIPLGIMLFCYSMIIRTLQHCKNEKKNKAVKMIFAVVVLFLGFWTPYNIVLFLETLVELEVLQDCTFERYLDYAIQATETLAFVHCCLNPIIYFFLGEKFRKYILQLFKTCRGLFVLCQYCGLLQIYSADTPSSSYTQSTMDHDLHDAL

[10] = in vivo; conditions: beagle, dog, iv, 0.5 mg/kg; remark: listed apart in the source
[11] = target: T1, C-C chemokine receptor type 4; assay: Antagonist activity at human recombinant CCR4 receptor expressed in CHO cell membranes by [35S]GTPgammaS binding assay; format: functional
[12] = Kinetic solubility of the compound by chemiluminescent nitrogen detection assay; format: physicochemical; conditions: read-out: Kinetic_solubility
[13] = Oral bioavailability in Beagle dog at 1 mg/kg; format: ADME, organism-based, Canis lupus familiaris; conditions: in vivo
[14] = organism: Canis familiaris; conditions: dog, in vivo, iv, 0.5 mg/kg
[15] = tested on: Canis familiaris; assay: as §2; format: ADME, organism-based, Canis lupus familiaris; parameters: dose 0.5 mg/kg, route intravenous; conditions: in vivo
[16] = Equilibrium solubility of the compound in simulated gastric fluid at pH 1.6 after 24 hrs by HPLC analysis; format: physicochemical
Method in brief: (§3)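 Solid compound was equilibrated 24 h in the stated medium: water, SGF pH 1.6, FeSSIF pH 6.5, FaSSIF pH 6.5 or saline. Dissolved compound was quantified by HPLC.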

[17] = Equilibrium solubility of the compound in fed-state simulated intestinal fluid at pH 6.5 after 24 hrs by HPLC analysis; format: physicochemical; method in brief: as §3
[18] = Equilibrium solubility of the compound in fasted-state simulated intestinal fluid at pH 6.5 after 24 hrs by HPLC analysis; format: physicochemical; method in brief: as §3
[19] = Equilibrium solubility of the compound in water after 24 hrs by HPLC analysis; format: physicochemical; method in brief: as §3

Row | chromatographic logD [1] | fraction unbound [2] | half-life [3] | bioavailability [4] | Vd [5] | clearance [6] | half-life [7] | Vd [8] | Kb [9] | clearance [10] | pIC50 [11] | solubility kinetic [12] | bioavailability [13] | t1/2 [14] | Vdss [15] | solubility thermodynamic at 24 h [16] | solubility thermodynamic at 24 h [17] | solubility thermodynamic at 24 h [18] | solubility thermodynamic at 24 h [19] | SMILES
1 | 3.9 | 0.018 | 1.2 h | 32% | 0.78 L/kg | 18 mL/min/kg | 2.6 h | 3 L/kg | 79.4 nM | 41 mL/min/kg | 7.80 | ≥ 212 µg/mL | 39% | – | – | – | – | – | – | COc1cccc2c1c(NS(=O)(=O)c1ccc(Cl)s1)nn2Cc1cccc(CNC(=O)[C@@H]2COCCN2)c1
2 | 3.1 | 0.054 | 0.8 h | 19% | 0.79 L/kg | 17 mL/min/kg | 5.9 h | 6 L/kg | 200 nM | 17 mL/min/kg | 7.80 | 191 µg/mL (≈ 348 µM) | 81% | – | – | – | – | – | – | CN[C@H](C)C(=O)NCc1cccc(Cn2nc(NS(=O)(=O)c3ccc(Cl)s3)c3c(OC)cccc32)c1
3 | 3.3 | 0.078 | 3 h | < 1% | 2.6 L/kg | 29 mL/min/kg | – | – | 126 nM | – | 7.80 | ≥ 220 µg/mL | – | 0.95 h | 11 L/kg | – | – | – | – | COc1cccc2c1c(NS(=O)(=O)c1ccc(Cl)s1)nn2Cc1cccc(CNC(=O)[C@@H]2CCCCN2)c1
4 | 4.2 | – | 1.8 h | 90% | 1.5 L/kg | 19 mL/min/kg | – | – | 631 nM | – | 7.80 | ≥ 198 µg/mL | – | – | – | 1 µg/mL (≈ 1.76 µM) | 33 µg/mL (≈ 58.2 µM) | 36 µg/mL (≈ 63.5 µM) | 32 µg/mL (≈ 56.4 µM) | COc1cc(F)cc2c1c(NS(=O)(=O)c1ccc(Cl)s1)nn2Cc1cccc(CNC(=O)C(C)(C)O)c1
